Measurements taken from ChEMBL document CHEMBL3853361 (ACS Med Chem Lett, 2016).
pIC50: −log10 of the molar value. Calls of active or inactive are those of the source. No cut-off for these calls is given here.

Key:
[1] = Drug uptake in nucleus of human SK-MEL-28 cells at 100 uM by DAPI-staining based fluorescence microscopic analysis; type: ADME, cell-based; details: sk-mel-28, 100 µM
Outline: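 SKMEL28 cells incubated with compound at 100 µM and imaged for green autofluorescence by fluorescence microscopy at 60×. Nuclei counterstained with 1 µg/mL DAPI.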

[2] = Drug level in DPBS treated with dabrafenib at 200 uM measured after irradiation of 1130 W/m2 UV-light for 15 mins by HPLC analysis; type: physicochemical; details: 0.25 h
[3] = Drug level in DMEM treated with dabrafenib at 200 uM measured after irradiation of 1130 W/m2 UV-light for 15 mins by HPLC analysis; type: physicochemical; details: 0.25 h
Outline: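 Parent drug dissolved in DMEM cell culture medium, irradiated at 1130 W/m2, then analysed by HPLC. Peak areas converted to concentrations with calibration curves (n = 4).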

SK-MEL-28 [4] = assay: Growth inhibition of human SK-MEL-28 cells harboring BRAF V600E mutant preincubated for 1 hr followed by irradiation of 1.13 kW/m2 UV-light for 5 mins measured after 48 hrs resazurin assay; type: functional, cell-based
Outline: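 SKMEL28 cells incubated 1 h with compound, then irradiated at 365 nm (1.13 kW/m2) for 5 min; growth measured 48 h after compound addition. GI50, TGI and LC50 taken from dose–response curves; n = 4, standard deviation shown.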

[5] = target: Serine/threonine-protein kinase B-raf (Homo sapiens, UniProt P15056, V600E); assay: Inhibition of recombinant human N-terminal GST-6His tagged BRAF V600E mutant (417 to 766 residues) expressed in baculovirus infected Sf9 cells preincubated with substrate followed by protein and ATP addition measured after 60 mins by scintillation counter method
[6] = Photostability of the compound in DMSO assessed as photolysis at 200 uM measured after irradiation of 1130 W/m2 UV-light for 15 mins by HPLC analysis; type: physicochemical; details: 0.25 h
SK-MEL-28 [7] = assay: Cytostatic activity in human SK-MEL-28 cells harboring BRAF V600E mutant at 10 and 30000 nM measured after 48 hrs resazurin assay
[8] = Drug level in human SK-MEL-28 cells treated with dabrafenib at 100 uM followed by UV-light irradiation by DAPI-staining based fluorescence microscopic analysis; type: ADME, cell-based; details: sk-mel-28, 100 µM
Outline: (§1)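 Fluorescence microscopy of SKMEL28 cells seeded in wells. Cells incubated with parent drug, then exposed to rising doses of 365 nm UV; green autofluorescence of the photoproduct imaged at 10× per well. Nuclei counterstained with 1 µg/mL DAPI. Controls: cells without compound given the highest UV dose.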

[9] = Antiproliferative activity against human SK-MEL-28 cells harboring BRAF V600E mutant assessed as concentration required for total growth inhibition measured after 48 hrs resazurin assay; type: functional; details: SK-MEL-28, 48 h
Outline: (§2)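 SKMEL28 melanoma cells (BRAF V600E-dependent) exposed to a range of compound concentrations, no UV; growth measured after 48 h incubation. Dose–response curves give GI50, TGI (concentration giving total growth inhibition) and LC50; n = 4, error bars standard deviation.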

SK-MEL-28 [10] = assay: Cytotoxicity against human SK-MEL-28 cells harboring BRAF V600E mutant at >30000 nM measured after 48 hrs by resazurin assay
[11] = Drug level assessed as compound formation in DMEM using 200 uM dabrafenib measured after daylight exposure for 1 day by HPLC analysis; type: physicochemical; details: 24 h
[12] = Drug level in DMEM treated with dabrafenib at 200 uM measured after irradiation of 226 W/m2 UV-light for 5 mins by HPLC analysis; type: physicochemical
[13] = Drug level assessed as compound formation in DMSO using 200 uM dabrafenib measured after daylight exposure for 1 day by HPLC analysis; type: physicochemical; details: 24 h
[14] = Photostability of the compound in DMSO at 200 uM measured after irradiation of 226 W/m2 UV-light for 5 mins by HPLC analysis; type: physicochemical
[15] = Photostability of the compound in DMSO at 200 uM measured after daylight exposure for 1 day by HPLC analysis; type: physicochemical; details: 24 h
SK-MEL-28 [16] = assay: Growth inhibition of human SK-MEL-28 cells harboring BRAF V600E mutant measured after 48 hrs resazurin assay; type: functional, cell-based; outline: as §2
[17] = Half life of the compound in DMSO at 200 uM measured after irradiation of 1130 W/m2 W/m2 UV-light for 5 mins by HPLC analysis; type: physicochemical; details: DMSO solution under UV irradiation
[18] = Stability of the compound in DMEM assessed as thermal decomposition at 200 uM incubated in dark for 1 day by HPLC analysis; type: physicochemical; details: 24 h
[19] = Half life of the compound in DPBS at 200 uM measured after irradiation of 1130 W/m2 UV-light for 15 mins by HPLC analysis; type: physicochemical; details: DPBS solution under UV irradiation
[20] = Half life of the compound in DMSO at 200 uM measured after irradiation of 226 W/m2 UV-light for 5 mins by HPLC analysis; type: physicochemical; details: DMSO solution under UV irradiation
SK-MEL-28 [21] = assay: Cytostatic activity in human SK-MEL-28 cells harboring BRAF V600E mutant at 1 and 30 uM measured after 48 hrs resazurin assay; type: functional, cell-based
[22] = Stability of the compound in DMSO assessed as thermal decomposition at 200 uM incubated in dark for 1 day by HPLC analysis; type: physicochemical; details: 24 h
[23] = Half life of the compound in DMSO at 200 uM measured after irradiation of 1130 W/m2 UV-light for 15 mins by HPLC analysis; type: physicochemical; details: DMSO solution under UV irradiation
[24] = Photostability of the compound in DMEM at 200 and 1100 uM measured after daylight exposure for 1 day by HPLC analysis; type: physicochemical; details: 24 h
[25] = Drug metabolism in human SK-MEL-28 cells assessed as photo-induced N-(5-amino-2-tert-butyl)-11-fluorbenzol[f]thiazol-[4,5-h]-quinazolin-10-yl)-2,6-difluorbenzolsulfonamide formation at 100 uM followed by UV-light irradiation by DAPI-staining based fluorescence microscopic analysis; type: ADME, cell-based; details: sk-mel-28, 100 µM; outline: as §1

Sequence of Serine/threonine-protein kinase B-raf (P15056 2-766 V600E limits assumed): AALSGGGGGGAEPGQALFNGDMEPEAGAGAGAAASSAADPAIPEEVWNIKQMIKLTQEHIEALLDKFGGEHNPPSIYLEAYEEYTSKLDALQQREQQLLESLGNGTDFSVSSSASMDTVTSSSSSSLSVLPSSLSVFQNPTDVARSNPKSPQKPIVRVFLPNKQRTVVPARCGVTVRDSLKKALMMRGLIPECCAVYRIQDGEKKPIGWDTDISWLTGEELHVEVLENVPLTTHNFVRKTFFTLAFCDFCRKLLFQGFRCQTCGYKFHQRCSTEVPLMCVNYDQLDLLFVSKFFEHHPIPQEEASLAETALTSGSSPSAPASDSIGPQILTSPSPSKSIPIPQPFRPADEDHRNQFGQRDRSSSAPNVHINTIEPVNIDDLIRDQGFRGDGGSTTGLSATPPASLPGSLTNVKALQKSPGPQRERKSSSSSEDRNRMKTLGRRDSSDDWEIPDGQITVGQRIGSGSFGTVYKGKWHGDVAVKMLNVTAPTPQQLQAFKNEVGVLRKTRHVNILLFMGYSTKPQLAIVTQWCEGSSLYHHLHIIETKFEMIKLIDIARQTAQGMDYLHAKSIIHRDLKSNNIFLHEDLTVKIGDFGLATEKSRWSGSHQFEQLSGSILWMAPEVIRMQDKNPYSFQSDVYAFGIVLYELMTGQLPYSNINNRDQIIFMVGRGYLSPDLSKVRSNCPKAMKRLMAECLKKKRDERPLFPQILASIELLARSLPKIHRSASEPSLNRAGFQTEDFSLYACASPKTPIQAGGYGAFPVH

Question: For `CC(C)(C)c1nc2c(s1)c1nc(N)ncc1c1ccc(NS(=O)(=O)c3c(F)cccc3F)c(F)c12`, which Drug uptake [1] is on record?
Answer: Its Drug uptake is “Active”.

Question: What about the Drug metabolism [2] of the same compound?
Answer: The Drug metabolism was “Metabolite_Detected”.

Question: And the Drug metabolism [3]?
Answer: Its Drug metabolism is “Metabolite_Detected”.

Question: And the “growth inhibition (GI)” value (SK-MEL-28 [4])?
Answer: The value was “Active”.

Question: And the pIC50 [5]?
Answer: The pIC50 was 6.55.

Question: What about the Stability [6] of the same compound?
Answer: Its Stability is “Unstable”.

Question: And the Activity (SK-MEL-28 [7])?
Answer: Its Activity is “Active”.

Question: And the Drug metabolism [8]?
Answer: Its Drug metabolism is “Metabolite_Detected”.

Question: And the TGI [9]?
Answer: Its TGI is 8900 nM.

Question: And the Activity (SK-MEL-28 [10])?
Answer: Its Activity is “Active”.

Question: What about the Drug metabolism [11] of the same compound?
Answer: Its Drug metabolism is “Metabolite_Detected”.

Question: What about the Drug metabolism [12] of the same compound?
Answer: Its Drug metabolism is “Metabolite_Detected”.

Question: And the Drug metabolism [13]?
Answer: Its Drug metabolism is “Metabolite_Detected”.

Question: For `CC(C)(C)c1nc(-c2cccc(NS(=O)(=O)c3c(F)cccc3F)c2F)c(-c2ccnc(N)n2)s1` [DABRAFENIB], which Stability [14] is on record?
Answer: Its Stability is “Unstable”.

Question: What about the Stability [15] of the same compound?
Answer: The Stability was “Unstable”.

Question: And the “growth inhibition (GI)” value (SK-MEL-28 [16])?
Answer: The value was “Active”.

Question: What about the half-life at 200 µM [17] of the same compound?
Answer: The half-life at 200 µM was 19.5 s.

Question: What about the Stability [18] of the same compound?
Answer: Its Stability is “Stable”.

Question: What about the “growth inhibition (GI)” value (SK-MEL-28 [4]) of the same compound?
Answer: Its value is “Active”.

Question: What about the half-life at 200 µM [19] of the same compound?
Answer: The half-life at 200 µM was 145 s.

Question: And the half-life at 200 µM [20]?
Answer: Its half-life at 200 µM is 65 s.

Question: And the Activity (SK-MEL-28 [21])?
Answer: Its Activity is “Active”.

Question: And the Stability [22]?
Answer: Its Stability is “Stable”.

Question: What about the half-life at 200 µM [23] of the same compound?
Answer: The half-life at 200 µM was 19.5 s.

Question: What about the Stability [24] of the same compound?
Answer: The Stability was “Unstable”.

Question: And the Drug metabolism [25]?
Answer: Its Drug metabolism is “Metabolite_Detected”.

Question: With `CCCS(=O)(=O)Nc1ccc(F)c(C(=O)c2c[nH]c3ncc(-c4ccc(Cl)cc4)cc23)c1F` [VEMURAFENIB] as the compound, how does the “growth inhibition (GI)” value (SK-MEL-28 [4]) read?
Answer: The value was “Active”.

Question: What about the TGI [9] of the same compound?
Answer: The TGI was 2000 nM.
